Measured values reported in ChEMBL document CHEMBL1138351, “Small, potent, and selective diaryl phosphonate inhibitors for urokinase-type plasminogen activator with in vivo antimetastatic properties” (J Med Chem, 2007).

Experiments:
[1] = Antimetastatic activity against Brown Norwegian rat bearing BN472 tumor assessed as decrease in number of lung foci at 1 mg/kg, ip administered once daily after 4 days of tumor transplantation for 17 to 18 days relative to control; type: functional; parameters: scale not given: the % may be the effect or the level left; conditions: route intraperitoneal
Method in brief: (§1)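 BN472 breast tumours implanted orthotopically in rats and left to grow three days. From day 4, compounds were given i.p. daily for 17–18 days at 0.1 or 1 mg/kg. Controls received vehicle i.p. only. Lung foci were counted and axillary lymph nodes weighed at the end of treatment. Groups were compared with control at an unadjusted significance level of P 0.05.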

Prothrombin [2] = target: Prothrombin (Homo sapiens, UniProt P00734); experiment: Inhibition of human thrombin
Method in brief: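 Human plasma thrombin was assayed at 37 °C in Tris pH 8.3. […] Initial rate was read at 405 nm, in duplicate. IC50 was obtained from a four-parameter logistic fit.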

Rattus norvegicus [3] = experiment: Toxicity in Brown Norwegian rat bearing BN472 tumor assessed as effect on body weight at 1 mg/kg, ip administered once daily after 4 days of tumor transplantation for 17 to 18 days relative to control; type: organism-based; parameters: dose 1 mg/kg, route intraperitoneal; conditions: in vivo
Method in brief: (§2)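 Orthotopic BN472 breast tumour model in rats. Daily i.p. dosing at 0.1 or 1 mg/kg started on day 4 and ran 17–18 days, with vehicle-only i.p. controls. Side effects were assessed from body weight and the weights of several organs, compared with controls.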

Rattus norvegicus [4] = experiment: Toxicity in Brown Norwegian rat bearing BN472 tumor assessed as decrease in liver weight at 0.1 mg/kg, ip administered once daily after 4 days of tumor transplantation for 17 to 18 days relative to control; type: organism-based; parameters: dose 0.1 mg/kg, route intraperitoneal; scale not given: the % may be the effect or the level left; conditions: in vivo; method in brief: as §2
[5] = Stability in human plasma after 3 hrs; type: ADME, cell-free; conditions: read-out: Stability
Method in brief: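 Compound was added from 10 mM DMSO stock to human plasma at 200 µM final and shaken at 37 °C for up to 24 h. Aliquots were quenched in methanol and centrifuged. The supernatant was diluted with internal standard and analysed by LC/MS/MS in triplicate. Result is given as % parent compound remaining.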

Plasminogen [6] = target: Plasminogen (Mus musculus, UniProt P20918); experiment: Inhibition of mouse plasmin
Rattus norvegicus [7] = experiment: Toxicity in Brown Norwegian rat bearing BN472 tumor assessed as increase in uterus weight at 0.1 mg/kg, ip administered once daily after 4 days of tumor transplantation for 17 to 18 days relative to control; type: organism-based; parameters: dose 0.1 mg/kg, route intraperitoneal; conditions: in vivo; method in brief: as §2
[8] = target: Urokinase-type plasminogen activator (Rattus norvegicus, UniProt P29598); experiment: Inhibition of rat uPA
[9] = Antitumor activity aganist Brown Norwegian rat bearing BN472 tumor assessed as reduction of tumor size at 0.1 mg/kg, ip administered once daily after 4 days of tumor transplantation for 17 to 18 days relative to control; type: functional; parameters: scale not given: the % may be the effect or the level left; conditions: route intraperitoneal
Method in brief: (§3)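 Rats bearing orthotopic BN472 breast tumours (grown three days) were dosed i.p. daily from day 4 for 17–18 days at 0.1 or 1 mg/kg. Vehicle-only i.p. controls were included. Tumour size and tumour weight were measured at the end of the treatment period and compared with controls.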

Rattus norvegicus [10] = experiment: Toxicity in Brown Norwegian rat bearing BN472 tumor assessed as decrease in spleen weight at 0.1 mg/kg, ip administered once daily after 4 days of tumor transplantation for 17 to 18 days relative to control; type: organism-based; parameters: dose 0.1 mg/kg, route intraperitoneal; scale not given: the % may be the effect or the level left; conditions: in vivo; method in brief: as §2
[11] = Antimetastatic activity against Brown Norwegian rat bearing BN472 tumor assessed as reduction of interpectoral lymph node weight at 1 mg/kg, ip administered once daily after 4 days of tumor transplantation for 17 to 18 days relative to control; type: functional; parameters: scale not given: the % may be the effect or the level left; conditions: route intraperitoneal
[12] = Antitumor activity aganist Brown Norwegian rat bearing BN472 tumor assessed as reduction of tumor weight at 0.1 mg/kg, ip administered once daily after 4 days of tumor transplantation for 17 to 18 days relative to control; type: functional; parameters: scale not given: the % may be the effect or the level left; conditions: route intraperitoneal; method in brief: as §3
[13] = target: Urokinase-type plasminogen activator (Mus musculus, UniProt P06869); experiment: Inhibition of mouse uPA
Plasminogen [14] = target: Plasminogen (Homo sapiens, UniProt P00747); experiment: Inhibition of human plasmin
Method in brief: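 Plasmin from human plasma at about 5 mU was preincubated with inhibitor (0–250 µM final) for 15 min at 37 °C. Substrate was S-2366 at 580 µM in Tris pH 7.4. Initial rate was read at 405 nm, in duplicate. IC50 came from a four-parameter logistic fit.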

Rattus norvegicus [15] = experiment: Toxicity in Brown Norwegian rat bearing BN472 tumor assessed as increase in kidney weight at 0.1 mg/kg, ip administered once daily after 4 days of tumor transplantation for 17 to 18 days relative to control; type: organism-based; parameters: dose 0.1 mg/kg, route intraperitoneal; conditions: in vivo; method in brief: as §2
Rattus norvegicus [16] = experiment: Toxicity in Brown Norwegian rat bearing BN472 tumor assessed as decrease in adrenal weight at 0.1 mg/kg, ip administered once daily after 4 days of tumor transplantation for 17 to 18 days relative to control; type: organism-based; parameters: dose 0.1 mg/kg, route intraperitoneal; scale not given: the % may be the effect or the level left; conditions: in vivo; method in brief: as §2
Prothrombin [17] = target: Prothrombin (Mus musculus, UniProt P19221); experiment: Inhibition of mouse thrombin
[18] = Antitumor activity against Brown Norwegian rat bearing BN472 tumor assessed as reduction of tumor size at 1 mg/kg, ip administered once daily after 4 days of tumor transplantation for 17 to 18 days relative to control; type: functional; parameters: scale not given: the % may be the effect or the level left; conditions: route intraperitoneal; method in brief: as §3
Rattus norvegicus [19] = experiment: Toxicity in Brown Norwegian rat bearing BN472 tumor assessed as increase in lung weight at 0.1 mg/kg, ip administered once daily after 4 days of tumor transplantation for 17 to 18 days relative to control; type: organism-based; parameters: dose 0.1 mg/kg, route intraperitoneal; conditions: in vivo; method in brief: as §2
[20] = Chemical stability assessed as half life of hydrolysis at pH 8.8; type: physicochemical; conditions: buffer
Rattus norvegicus [21] = experiment: Toxicity in Brown Norwegian rat bearing BN472 tumor assessed as increase in uterus weight at 1 mg/kg, ip administered once daily after 4 days of tumor transplantation for 17 to 18 days relative to control; type: organism-based; parameters: dose 1 mg/kg, route intraperitoneal; conditions: in vivo; method in brief: as §2
[22] = Chemical stability assessed as half life of hydrolysis at pH 7.4; type: physicochemical; conditions: buffer
Rattus norvegicus [23] = experiment: Toxicity in Brown Norwegian rat bearing BN472 tumor assessed as increase in kidney weight at 1 mg/kg, ip administered once daily after 4 days of tumor transplantation for 17 to 18 days relative to control; type: organism-based; parameters: dose 1 mg/kg, route intraperitoneal; conditions: in vivo; method in brief: as §2
[24] = Antimetastatic activity against Brown Norwegian rat bearing BN472 tumor assessed as decrease in number of lung foci at 0.1 mg/kg, ip administered once daily after 4 days of tumor transplantation for 17 to 18 days relative to control; type: functional; parameters: scale not given: the % may be the effect or the level left; conditions: route intraperitoneal; method in brief: as §1
[25] = target: Urokinase-type plasminogen activator (Homo sapiens, UniProt P00749)
[26] = Antimetastatic activity against Brown Norwegian rat bearing BN472 tumor assessed as reduction of axillary lymph node weight at 1 mg/kg, ip administered once daily after 4 days of tumor transplantation for 17 to 18 days relative to control; type: functional; parameters: scale not given: the % may be the effect or the level left; conditions: route intraperitoneal; method in brief: as §1
[27] = Apparent solubility in phosphate buffered saline at pH 7.4 after 2 hrs; type: ADME
Method in brief: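 Compounds were serially diluted from 10 mM DMSO stock into PBS pH 7.4 (2% DMSO final), giving 1–200 µM final at eight concentrations, in duplicate. Incubation was 2 h at 37 °C. Solubility was taken as the onset of increased absorbance at 620 nm.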

[28] = Antitumor activity against Brown Norwegian rat bearing BN472 tumor assessed as reduction of tumor weight at 1 mg/kg, ip administered once daily after 4 days of tumor transplantation for 17 to 18 days relative to control; type: functional; parameters: scale not given: the % may be the effect or the level left; conditions: route intraperitoneal; method in brief: as §3
[29] = Antimetastatic activity against Brown Norwegian rat bearing BN472 tumor assessed as reduction of axillary lymph node weight at 0.1 mg/kg, ip administered once daily after 4 days of tumor transplantation for 17 to 18 days relative to control; type: functional; parameters: scale not given: the % may be the effect or the level left; conditions: route intraperitoneal; method in brief: as §1
Plasminogen [30] = target: Plasminogen (Rattus norvegicus, UniProt Q01177); experiment: Inhibition of rat plasmin
Rattus norvegicus [31] = experiment: Toxicity in Brown Norwegian rat bearing BN472 tumor assessed as effect on body weight at 0.1 mg/kg, ip administered once daily after 4 days of tumor transplantation for 17 to 18 days relative to control; type: organism-based; parameters: dose 0.1 mg/kg, route intraperitoneal; conditions: in vivo; method in brief: as §2
Rattus norvegicus [32] = experiment: Toxicity in Brown Norwegian rat bearing BN472 tumor assessed as decrease in liver weight at 1 mg/kg, ip administered once daily after 4 days of tumor transplantation for 17 to 18 days relative to control; type: organism-based; parameters: dose 1 mg/kg, route intraperitoneal; scale not given: the % may be the effect or the level left; conditions: in vivo; method in brief: as §2
[33] = Chemical stability assessed as half life of hydrolysis at pH 4; type: physicochemical; conditions: buffer
[34] = Distribution coefficient, log D in octanol and phosphate buffer saline at pH 7.4; type: physicochemical; conditions: octanol/phosphate buffered saline
Method in brief: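 A 10 mM DMSO stock was added to a 1:1 octanol/PBS pH 7.4 mixture. Measured in duplicate.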

[35] = Antimetastatic activity against Brown Norwegian rat bearing BN472 tumor assessed as reduction of interpectoral lymph node weight at 0.1 mg/kg, ip administered once daily after 4 days of tumor transplantation for 17 to 18 days relative to control; type: functional; parameters: scale not given: the % may be the effect or the level left; conditions: route intraperitoneal
Prothrombin [36] = target: Prothrombin (Rattus norvegicus, UniProt P18292); experiment: Inhibition of rat thrombin
[37] = Chemical stability assessed as half life of hydrolysis at pH 1; type: physicochemical; conditions: buffer
Rattus norvegicus [38] = experiment: Toxicity in Brown Norwegian rat bearing BN472 tumor assessed as decrease in spleen weight at 1 mg/kg, ip administered once daily after 4 days of tumor transplantation for 17 to 18 days relative to control; type: organism-based; parameters: dose 1 mg/kg, route intraperitoneal; scale not given: the % may be the effect or the level left; conditions: in vivo; method in brief: as §2

Sequence of Plasminogen (Rattus norvegicus, UniProt Q01177) (Q01177 97-581 limits assumed): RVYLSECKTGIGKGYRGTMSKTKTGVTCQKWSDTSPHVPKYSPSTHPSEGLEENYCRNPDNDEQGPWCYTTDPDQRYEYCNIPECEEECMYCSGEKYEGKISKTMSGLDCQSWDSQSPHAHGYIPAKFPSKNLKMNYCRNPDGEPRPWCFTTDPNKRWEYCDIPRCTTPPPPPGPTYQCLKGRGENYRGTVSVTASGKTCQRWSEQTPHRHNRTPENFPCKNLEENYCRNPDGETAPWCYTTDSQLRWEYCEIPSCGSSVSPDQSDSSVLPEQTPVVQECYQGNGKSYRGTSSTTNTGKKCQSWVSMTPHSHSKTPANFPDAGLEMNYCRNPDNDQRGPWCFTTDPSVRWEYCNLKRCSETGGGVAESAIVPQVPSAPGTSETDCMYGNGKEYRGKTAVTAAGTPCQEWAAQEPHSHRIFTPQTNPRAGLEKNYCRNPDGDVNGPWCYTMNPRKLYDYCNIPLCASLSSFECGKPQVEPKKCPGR
Sequence of Plasminogen (Rattus norvegicus, UniProt Q01177) (Q01177 582-812 limits assumed): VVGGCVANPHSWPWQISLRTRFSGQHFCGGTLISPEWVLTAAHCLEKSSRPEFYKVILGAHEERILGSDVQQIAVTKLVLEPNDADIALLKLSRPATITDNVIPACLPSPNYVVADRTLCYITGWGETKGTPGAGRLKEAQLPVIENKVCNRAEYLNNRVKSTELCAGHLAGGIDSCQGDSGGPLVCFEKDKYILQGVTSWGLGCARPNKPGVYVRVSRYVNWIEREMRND
Sequence of Plasminogen (Mus musculus, UniProt P20918) (P20918 98-581 limits assumed): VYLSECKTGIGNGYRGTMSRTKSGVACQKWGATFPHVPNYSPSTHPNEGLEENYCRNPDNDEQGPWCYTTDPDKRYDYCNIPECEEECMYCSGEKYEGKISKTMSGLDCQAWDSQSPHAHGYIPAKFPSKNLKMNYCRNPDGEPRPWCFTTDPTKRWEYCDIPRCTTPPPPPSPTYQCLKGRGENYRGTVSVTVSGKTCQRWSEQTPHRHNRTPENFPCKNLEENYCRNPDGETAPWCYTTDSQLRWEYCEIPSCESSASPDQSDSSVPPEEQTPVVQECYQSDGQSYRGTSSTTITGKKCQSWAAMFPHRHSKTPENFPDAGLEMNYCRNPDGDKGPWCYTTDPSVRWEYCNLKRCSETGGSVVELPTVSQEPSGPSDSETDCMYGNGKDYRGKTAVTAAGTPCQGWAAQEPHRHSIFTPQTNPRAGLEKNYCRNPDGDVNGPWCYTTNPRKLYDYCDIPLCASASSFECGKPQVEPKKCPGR
Sequence of Plasminogen (Mus musculus, UniProt P20918) (P20918 582-812 limits assumed): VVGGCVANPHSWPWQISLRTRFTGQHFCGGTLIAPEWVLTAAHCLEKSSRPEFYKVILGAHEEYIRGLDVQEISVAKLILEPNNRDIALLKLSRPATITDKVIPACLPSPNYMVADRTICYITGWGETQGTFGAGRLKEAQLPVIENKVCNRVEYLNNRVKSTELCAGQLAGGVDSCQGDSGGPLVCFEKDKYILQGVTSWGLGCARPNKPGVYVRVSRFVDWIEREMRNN
Sequence of Urokinase-type plasminogen activator (Mus musculus, UniProt P06869) (P06869 21-178 limits assumed): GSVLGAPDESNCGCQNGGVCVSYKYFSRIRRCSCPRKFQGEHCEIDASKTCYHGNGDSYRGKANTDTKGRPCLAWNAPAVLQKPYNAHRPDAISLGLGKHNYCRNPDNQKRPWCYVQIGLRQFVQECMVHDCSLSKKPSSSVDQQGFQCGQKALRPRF
Sequence of Urokinase-type plasminogen activator (Mus musculus, UniProt P06869) (P06869 180-433 limits assumed): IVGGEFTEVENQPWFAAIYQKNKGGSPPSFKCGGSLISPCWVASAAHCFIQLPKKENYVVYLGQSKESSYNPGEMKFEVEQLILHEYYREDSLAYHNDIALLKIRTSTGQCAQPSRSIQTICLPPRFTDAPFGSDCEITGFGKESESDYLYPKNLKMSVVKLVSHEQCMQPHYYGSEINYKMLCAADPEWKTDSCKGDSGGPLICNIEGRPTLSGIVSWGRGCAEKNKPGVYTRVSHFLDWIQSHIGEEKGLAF
Sequence of Urokinase-type plasminogen activator (Rattus norvegicus, UniProt P29598) (P29598 20-177 limits assumed): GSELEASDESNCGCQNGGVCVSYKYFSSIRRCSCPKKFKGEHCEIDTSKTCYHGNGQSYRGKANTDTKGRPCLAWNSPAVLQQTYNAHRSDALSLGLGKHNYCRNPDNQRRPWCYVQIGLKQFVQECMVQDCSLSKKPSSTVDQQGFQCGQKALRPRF
Sequence of Urokinase-type plasminogen activator (Rattus norvegicus, UniProt P29598) (P29598 179-432 limits assumed): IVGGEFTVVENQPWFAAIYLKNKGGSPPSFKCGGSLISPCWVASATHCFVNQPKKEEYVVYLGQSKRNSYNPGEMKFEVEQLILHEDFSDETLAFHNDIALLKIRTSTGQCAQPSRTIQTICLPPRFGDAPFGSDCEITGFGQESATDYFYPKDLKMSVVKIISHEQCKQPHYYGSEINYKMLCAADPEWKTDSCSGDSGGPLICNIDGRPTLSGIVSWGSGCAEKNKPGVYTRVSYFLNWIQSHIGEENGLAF
Sequence of Plasminogen (Homo sapiens, UniProt P00747) (P00747 97-580 limits assumed): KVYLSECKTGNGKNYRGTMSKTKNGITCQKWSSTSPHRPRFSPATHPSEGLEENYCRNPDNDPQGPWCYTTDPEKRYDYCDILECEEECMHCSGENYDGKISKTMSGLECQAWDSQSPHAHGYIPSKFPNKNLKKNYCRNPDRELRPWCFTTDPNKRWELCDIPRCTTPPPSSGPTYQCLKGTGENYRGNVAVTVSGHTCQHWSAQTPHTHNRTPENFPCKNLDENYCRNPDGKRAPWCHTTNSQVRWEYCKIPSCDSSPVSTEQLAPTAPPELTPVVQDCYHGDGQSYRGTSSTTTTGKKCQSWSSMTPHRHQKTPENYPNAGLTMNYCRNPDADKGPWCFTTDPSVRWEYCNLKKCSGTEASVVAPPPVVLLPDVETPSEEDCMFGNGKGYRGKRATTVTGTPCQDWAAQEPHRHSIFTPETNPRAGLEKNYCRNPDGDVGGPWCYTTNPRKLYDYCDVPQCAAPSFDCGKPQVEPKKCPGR
Sequence of Plasminogen (Homo sapiens, UniProt P00747) (P00747 581-810 limits assumed): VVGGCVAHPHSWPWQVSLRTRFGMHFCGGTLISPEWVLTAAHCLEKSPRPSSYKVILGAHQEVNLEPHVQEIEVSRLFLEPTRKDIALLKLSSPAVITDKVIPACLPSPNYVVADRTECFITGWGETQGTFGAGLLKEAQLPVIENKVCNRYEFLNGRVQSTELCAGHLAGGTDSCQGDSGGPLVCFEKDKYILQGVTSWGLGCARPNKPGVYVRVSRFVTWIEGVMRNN

**Q.** With `COC(=O)NC(Cc1ccc(NC(=N)N)cc1)P(=O)(Oc1ccccc1)Oc1ccccc1` (stereo not drawn) as the compound, how does the Activity [1] read?
**A.** 61%

**Q.** What about the IC50 (Prothrombin [2]) of the same compound?
**A.** 17 µM

**Q.** And the Activity (Rattus norvegicus [3])?
**A.** 169.5 g

**Q.** And the Activity (Rattus norvegicus [4])?
**A.** 2%

**Q.** What about the remaining at 3 h [5] of the same compound?
**A.** 63%

**Q.** And the IC50 (Plasminogen [6])?
**A.** 25 µM

**Q.** And the Activity (Rattus norvegicus [7])?
**A.** 30%

**Q.** What about the IC50 [8] of the same compound?
**A.** 0.0195 µM

**Q.** And the Activity [9]?
**A.** 17%

**Q.** And the Activity (Rattus norvegicus [10])?
**A.** 17%

**Q.** What about the Activity [11] of the same compound?
**A.** 8%

**Q.** And the Activity [12]?
**A.** 27%

**Q.** And the IC50 [13]?
**A.** 0.032 µM

**Q.** What about the IC50 (Plasminogen [14]) of the same compound?
**A.** 13 µM

**Q.** What about the Activity (Rattus norvegicus [15]) of the same compound?
**A.** 3%

**Q.** What about the Activity (Rattus norvegicus [16]) of the same compound?
**A.** 3%

**Q.** And the IC50 (Prothrombin [17])?
**A.** 42 µM

**Q.** What about the Activity [18] of the same compound?
**A.** 11%

**Q.** And the Activity (Rattus norvegicus [19])?
**A.** 3%

**Q.** What about the half-life [20] of the same compound?
**A.** 6 h

**Q.** And the Activity (Rattus norvegicus [21])?
**A.** 36%

**Q.** What about the half-life [22] of the same compound?
**A.** 120 h

**Q.** What about the Activity (Rattus norvegicus [23]) of the same compound?
**A.** 8%

**Q.** What about the Activity [24] of the same compound?
**A.** 29%

**Q.** What about the Kapp [25] of the same compound?
**A.** 62000 M⁻¹ s⁻¹

**Q.** What about the Activity [26] of the same compound?
**A.** 61%

**Q.** What about the solubility at 2 h [27] of the same compound?
**A.** > 200 µM

**Q.** What about the Activity [28] of the same compound?
**A.** 9%

**Q.** And the Activity [29]?
**A.** 46%

**Q.** And the IC50 (Plasminogen [30])?
**A.** 15 µM

**Q.** What about the Activity (Rattus norvegicus [31]) of the same compound?
**A.** 168.5 g

**Q.** And the Activity (Rattus norvegicus [32])?
**A.** 3%

**Q.** What about the half-life [33] of the same compound?
**A.** > 336 h

**Q.** And the logD [34]?
**A.** 1.1

**Q.** What about the Activity [35] of the same compound?
**A.** 10%

**Q.** What about the IC50 (Prothrombin [36]) of the same compound?
**A.** > 100 µM

**Q.** And the half-life [37]?
**A.** > 336 h

**Q.** And the Activity (Rattus norvegicus [38])?
**A.** 12%
